# Measurements collected from several papers.
# Compare with care: the assays were run in different laboratories.
# Target: Vascular endothelial growth factor receptor 1 (FLT1, Homo sapiens, UniProt P17948)
Structure (SMILES),assay,conditions,measurement,result
COCc1c(-c2cc3cc(C)cc(OC)c3s2)c2c(N)ncnn2c1CN1CCNC(=O)C1,"cell-free assay, competition with immobilised ligand",1 µM,inhibition,91.7%
CC(C)(C)c1cc(C=C(C#N)C#N)cc(Br)c1O,"enzyme activity, inhibitor",0.5 µM,remaining activity,92.5%
O=C(Nc1cccnn1)N1CCN([C@@H]2CCOc3cc(C(F)(F)F)ccc32)CC1,"enzyme activity, inhibitor",20 µM,inhibition,2%
O=c1[nH]c2ccccc2n1C1CCN(Cc2ccc(-c3[nH]c4cc5ncnc5cc4nc3-c3ccccc3)cc2)CC1,cell-free assay,0.5 µM,remaining signal,92.2%
C#Cc1n[nH]c2c(-c3cn([C@@H](C)c4ccccn4)c(=O)[nH]c3=O)cc(F)cc12,"enzyme activity, inhibitor",0.1 µM,inhibition,2%
Cn1cncc1[C@](O)(COc1ccc(C#N)cc1-c1ccc(OC(F)(F)F)cc1)c1ccc(C#N)cc1,"cell-free assay, competition with immobilised ligand",1 µM,remaining binding,98%
Cn1cc(-c2cc(F)cc(N3CCn4c(cc5c4CCCC5)C3=O)c2CO)cc(Nc2ccc(N3CCN(C4COC4)CC3)cn2)c1=O,"enzyme activity, inhibitor",0.1 µM,inhibition,5%
Nc1ncc(-c2nc(N3CCOCC3)nc(N3CCOCC3)n2)c(C(F)F)n1,"cell-free assay, competition with immobilised ligand",10 µM,remaining binding,91%
COc1ncccc1-c1cnn2ccc(N3CCN(C(=O)OC(C)C)CC3)nc12,"binding, competition with immobilised ligand",1 µM,remaining binding,100%
C#Cc1n[nH]c2c(-c3cn([C@@H](C)c4ccccc4)c(=O)[nH]c3=O)cc(F)cc12,"enzyme activity, inhibitor",0.1 µM,inhibition,1.9%
Cc1ncc(C)n2nc(/C=C/c3nc(N4CCCC4)cc(N4CCOCC4)n3)nc12,"enzyme activity, inhibitor",10 µM,inhibition,-6%
Cn1cc(-c2cccc(N3CCc4c(sc5c4CC(C)(C)C5)C3=O)c2CO)cc(Nc2ccncn2)c1=O,"enzyme activity, inhibitor",1 µM,inhibition,2%
